Most compounds without a hit are left out; they make up all but 3.8% or so of the library.
INS promoter inh: inhibitors of insulin promoter-driven GFP, primary screen, imaging, TRM-6 cells (human fetal islet line), eGFP reporter, cell count; reporter expression induced with tamoxifen; 130,000 compounds, 0.9% hits; inhibition, % at 2 µM;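 active = inhibition above the mean plus 3 SD, with well images judged a real hit on visual review, cut at about 60% in these data, passing the limit was not always enough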
RAM inhibit: inhibitors of the yeast RAM network, primary screen, dse1pr::URA3 reporter, 5-FOA selection; S. cerevisiae dse1pr::URA3 reporter, 5-FOA growth OD615, 2 d; analog-sensitive cbk1-as2 kinase mutant strain; inhibition, % at 50 µM; 190,000 compounds, 1.8% hits; AID 868, 2007;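 active = inhibition above a set limit, 3 SD over mean compound inhibition, cut at about 8.4% in these data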;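 note: 0% = DMSO-only wells with no growth and 100% = 10 µM 1-NA-PP1 full growth; inhibition rescues growth on 5-FOA so higher OD means more RAM inhibition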
NPY Y1 blocker: NPY-Y1 receptor antagonists, primary screen, cell-based; Neuropeptide Y receptor type 1 (Homo sapiens), P25929; HEK293-CNG Y1 cells, membrane potential fluorescence; NPY at EC95, then isoproterenol; inhibition, % at 3.6 µM; 200,000 compounds, 1% hits;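 active = inhibition above the campaign mean inhibition of all tested compounds plus 3 SD, cut at about 20% in these data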;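 note: 0% = DMSO wells given NPY plus isoproterenol and 100% = isoproterenol alone without NPY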
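Material: HEK293 cells co-expressing NPY Y1 receptor and cyclic-nucleotide gated channel. Timing: compound incubation 1 h at room temperature, readout 45 min post-stimulation. Signal: fluorescence, membrane potential probe.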
NPY-Y2 PAM-ag: NPY-Y2 potentiators or agonists, primary screen, cell-based. cells expressing NPY-Y2, potentiator/agonist read-out. activation, % at 3.6 µM. 220,000 compounds, 0.45% hits. AID 1359, 2008; in the data active = activation above about 27%;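 note: cells stimulated with NPY near EC25 plus isoproterenol at EC100; 0% = vehicle plus submaximal agonist and 100% = vehicle plus saturating agonist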
Target sequence (P49146 whole entry, looked up): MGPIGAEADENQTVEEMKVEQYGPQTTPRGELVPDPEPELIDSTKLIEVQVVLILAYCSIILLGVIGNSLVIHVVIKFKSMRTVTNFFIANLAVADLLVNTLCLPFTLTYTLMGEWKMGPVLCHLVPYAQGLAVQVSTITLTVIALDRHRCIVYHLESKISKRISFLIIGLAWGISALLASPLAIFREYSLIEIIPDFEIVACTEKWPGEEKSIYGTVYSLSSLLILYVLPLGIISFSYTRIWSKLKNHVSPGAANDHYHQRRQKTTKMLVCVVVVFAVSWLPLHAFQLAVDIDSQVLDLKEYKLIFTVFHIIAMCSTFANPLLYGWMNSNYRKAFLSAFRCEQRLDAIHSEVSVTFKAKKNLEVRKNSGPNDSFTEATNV
NPY1 pot ag: NPY-Y1 receptor potentiators or agonists, primary screen, cell-based | Neuropeptide Y receptor type 1 (Homo sapiens), P25929 | NPY-Y1 expressing cells, potentiator/agonist activation | activation, % at 3.6 µM | 220,000 compounds, 0.37% hits; in the data active = activation above about 33%, passing the limit was not always enough;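 note: cells stimulated with NPY at EC10 then isoproterenol at EC100; 0% = low agonist plus stimulus and 100% = saturating agonist plus stimulus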
NPY Y2 blocker: NPY-Y2 receptor antagonists, primary screen, cell-based. Neuropeptide Y receptor type 2 (Homo sapiens), P49146. NPY-Y2 expressing cells, antagonist mode. inhibition, % at 2.7 µM. 140,000 compounds, 0.99% hits. AID 793, 2007; in the data active = inhibition above about 17%;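 note: 0% = vehicle with agonist challenge and 100% = reference antagonist with challenge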
* = called active by the depositor.

What do the screens show for `COCCN1Cc2cccc(C(=O)Nc3cc(C)cc(C)c3)c2C1=O`?
RAM inhibit: 3; NPY Y1 blocker: 5; NPY-Y2 PAM-ag: 5; NPY1 pot ag: -1; NPY Y2 blocker: 1

Results for O=C(Nc1ccc(Oc2cccc(C(F)(F)F)c2)nc1)c1ccco1 ?
NPY-Y2 PAM-ag: 20; NPY1 pot ag: 28

What do the screens show for `CCC(=O)Nc1nnc(C(C)(C)C)s1`?
INS promoter inh: -11; RAM inhibit: 0; NPY Y1 blocker: 2; NPY-Y2 PAM-ag: 6; NPY1 pot ag: -10; NPY Y2 blocker: 1

What do the screens show for `Cn1c(/C=C(\C#N)C(N)=S)ccc1-c1ccc(Br)cc1`?
RAM inhibit: 9.6*; NPY Y1 blocker: -9; NPY-Y2 PAM-ag: 2; NPY1 pot ag: 6

Results for COc1ccc(OC)c(C2C(C#N)=C(N)Oc3cc(N)ccc32)c1 (centres undefined) ?
INS promoter inh: 37; RAM inhibit: 0; NPY Y1 blocker: 2; NPY-Y2 PAM-ag: -3; NPY1 pot ag: -3; NPY Y2 blocker: 3

What do the screens show for `CC1CC(=O)NN1C(=O)c1ccccc1` (centres undefined)?
NPY-Y2 PAM-ag: -3; NPY1 pot ag: 5

What do the screens show for `CC(=O)c1cccc(S(=O)(=O)N2CCCC(c3nc(-c4ccc(C)o4)no3)C2)c1` (centres undefined)?
INS promoter inh: -38; RAM inhibit: 9.3*; NPY Y1 blocker: 2; NPY-Y2 PAM-ag: -9; NPY1 pot ag: -24; NPY Y2 blocker: -1

What do the screens show for `COCCn1c(SCc2ccc(C(=O)OC)o2)nc2cc(Cl)ccc2c1=O`?
RAM inhibit: 9.4*; NPY Y1 blocker: 3; NPY-Y2 PAM-ag: -3; NPY1 pot ag: -4; NPY Y2 blocker: 4

Results for CCOc1ccccc1-c1nc(-c2ccc(NC(=O)Cc3ccccc3OC)cc2)no1 ?
INS promoter inh: 21; RAM inhibit: 7; NPY Y1 blocker: 4; NPY-Y2 PAM-ag: -19; NPY1 pot ag: -26; NPY Y2 blocker: 1

What do the screens show for `COc1ccc(NC(=O)N2CCN(c3cccc(C(F)(F)F)c3)CC2)cc1`?
INS promoter inh: 75*; RAM inhibit: 3; NPY Y1 blocker: -6; NPY-Y2 PAM-ag: -10; NPY1 pot ag: 8; NPY Y2 blocker: 4

Results for Cc1ccc(-c2nc3ccsc3c(=O)[nH]2)cc1 ?
RAM inhibit: -1; NPY Y1 blocker: 1; NPY-Y2 PAM-ag: 0; NPY1 pot ag: -5

How did O=C(CCSc1nc(-c2ccco2)cc(C(F)(F)F)n1)NCc1cccs1 do in these assays?
INS promoter inh: -88; RAM inhibit: 10*; NPY Y1 blocker: 2; NPY-Y2 PAM-ag: -18; NPY1 pot ag: -7; NPY Y2 blocker: 6

Results for Cc1ccc2oc(=O)c3cc(C(=O)NCCN4CCc5ccccc5C4)sc3c2c1 ?
INS promoter inh: -12; RAM inhibit: 2; NPY Y1 blocker: 2; NPY-Y2 PAM-ag: -12; NPY1 pot ag: -13; NPY Y2 blocker: 4

How did CCOc1cc(/C=C2\CCCC(C(=O)C(F)(F)F)=C2O)ccc1O do in these assays?
INS promoter inh: -43; RAM inhibit: 9.1*; NPY Y1 blocker: 2; NPY-Y2 PAM-ag: -10; NPY1 pot ag: -7; NPY Y2 blocker: 0

How did CCC(C)NC(=O)c1ccccc1NC(=O)C1COc2ccccc2O1 (centres undefined) do in these assays?
RAM inhibit: 8.8*; NPY Y1 blocker: 6; NPY-Y2 PAM-ag: -4; NPY1 pot ag: 6

Results for CC(C)COc1ccc(C(=O)N/C(=C/c2cccc([N+](=O)[O-])c2)C(=O)O)cc1 ?
NPY-Y2 PAM-ag: -42; NPY1 pot ag: -62

What do the screens show for `CCN1CCN(C(=O)c2cnn3c(C(F)F)cc(-c4ccc(C)cc4)nc23)CC1`?
INS promoter inh: 13; RAM inhibit: -1; NPY Y1 blocker: 18; NPY-Y2 PAM-ag: -32; NPY1 pot ag: -49; NPY Y2 blocker: 7

What do the screens show for `Cc1ccc(N2CC(O)=C(c3ccccc3)C2=N)cc1`?
INS promoter inh: 73*; RAM inhibit: 2; NPY Y1 blocker: 0; NPY-Y2 PAM-ag: 3; NPY1 pot ag: 13
